Screens: PubChem BioAssay, Johns Hopkins Ion Channel Center
Only some compounds are listed: those with a hit (about 3.5% of all), similar ones and a draw of the others.
MrgX1 allo act – human MrgX1 positive allosteric modulation, primary screen | MrgX1-HEK293, Fluo-4 calcium flux, FDSS; stronger effect = higher value | B-score at 10 µM | 0.63% of 310,000 active | AID 588675;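 active means plate-corrected calcium response at least 3 library SD above typical, normal starting fluorescence, not activating the receptor alone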;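 further: compound read alongside a low EC10 to EC30 dose of BAM8-22 agonist; peak minus trough fluorescence over baseline measured at the second addition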
RGS4 act – RGS4 potentiation or activation; HEK293 M3R/inducible RGS4, carbachol calcium flux Fluo4; stronger effect = lower value; AID 463111; 0.92% of 310,000 active; B-score at 10 µM;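 active means B-score of the integrated calcium signal more than 4 SD below the library mean, with starting fluorescence not abnormally high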;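 further: negative B-score means reduced calcium response which marks RGS4 activation or potentiation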
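Assay system: Inducible-RGS4 HEK293 cells carrying M3 receptor | Schedule: Compound preincubation 20 min at room temperature before agonist | Signal: Kinetic calcium fluorescence imaging with Fluo4-AM dye, 2 µM | Read-out basis: B score from integrated fluorescence ratio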
MrgX1 ag – agonists of human MrgX1 receptor | MrgX1-HEK293 cells, Fluo-4 calcium fluorescence, agonist mode; stronger effect = higher value | B-score at 10 µM | 0.44% of 310,000 active;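 active means calcium response B-score plate-corrected fluorescence ratio at least 3 library SD, with starting fluorescence B-score inside 5 SD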
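times = overnight plating, then 30 min 37 °C plus 30 min room-temperature dye loading | assay system = stable human MrgX1 HEK293 cell line | input = fifteen thousand cells per well | signal = kinetic calcium dye fluorescence, Fluo-4 NW | dosing = compound delivered in addition one of three | read-out = B-scored fluorescence response ratio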
MrgX1 antagonist – blocks BAM8-22 activation of human MrgX1 receptor; AID 588676; B-score at 10 µM; MRGX1-HEK293 calcium flux, Fluo-4, BAM8-22 antagonism; stronger effect = lower value; 1.3% of 310,000 active;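 active means calcium-response B-score plate-corrected more than 3 library SD below zero, starting fluorescence within 5 deviations, no agonist response on first addition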;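 further: peak minus trough fluorescence over baseline after final BAM8-22 challenge near maximal dose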
RGS4 block – human RGS4 inhibition; 0.45% of 310,000 active; AID 463165; B-score at 10 µM; HEK293 M3R/RGS4 inducible, Fluo-4 calcium flux; stronger effect = higher value; triggered by carbachol at its EC20; P49798;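 active means B-score, a plate-corrected calcium signal, over three deviations above library mean, with baseline fluorescence within five deviations of library mean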;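 further: RGS4 expression induced by doxycycline in cells with stable M3 receptor; B-score is computed from the integrated fluorescence ratio over baseline after carbachol; higher B-score means a larger calcium signal and so more RGS4 inhibition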
Target sequence (P49798 whole entry, looked up): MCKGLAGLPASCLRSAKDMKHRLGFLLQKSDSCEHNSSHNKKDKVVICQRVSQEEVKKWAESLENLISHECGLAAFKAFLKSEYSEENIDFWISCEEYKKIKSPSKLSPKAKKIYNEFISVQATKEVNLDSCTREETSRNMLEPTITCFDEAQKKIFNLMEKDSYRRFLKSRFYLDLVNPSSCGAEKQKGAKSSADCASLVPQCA
* marks the source's active call; other numbers are inactive results; i = inactive; nt = not tested or not shown.

SMILES | MrgX1 allo act | RGS4 act | MrgX1 ag | MrgX1 antagonist | RGS4 block
CCOc1ccc(N(C)c2ccc(/C=C3/SC(=S)NC3=O)cc2)cc1 | i | i | 35* | i | i
COc1ccc(C(=O)/C=C/c2cc(OC)c(O)c(OC)c2)c(F)c1 | i | i | 30* | i | i
CN1C2CCC1CC(OC(=O)C(CO)c1ccccc1)C2 (configuration not stated) | i | nt | i | i | nt
O=C(Cn1c(=O)c2cccn2c2cccnc21)N1CCN(c2ccccc2F)CC1 | i | i | i | i | i
C=CCn1c(=O)c2ccccc2n2c(SCC(=O)NCC)nnc12 | i | i | i | i | i
COc1ccc(C/C(N)=N/OC(=O)CCc2ccccc2)cc1 | i | i | i | i | i
O=C(Nc1ccc(N2CCOCC2)c(Cl)c1)c1cc2ccccc2o1 | i | -7.6* | i | i | i
COc1cccc(NC(=O)COc2ccc(C)cc2)c1 | i | nt | i | i | nt
CCOC(=O)CC1C(=O)NCCN1c1nc2ccc(C)cn2c(=O)c1/C=C1\SC(=S)N(C(C)CC)C1=O (configuration not stated) | i | i | 108* | i | i
CC(=O)NC(CC(=O)N1CCCC1)c1ccccc1 (configuration not stated) | i | i | i | -5.3* | i
CC(C)[C@H](NC(=O)c1ccccc1Cl)C(=O)OCc1cc([N+](=O)[O-])cc2c1OCOC2 | i | i | i | i | i
Cc1ccc(S(=O)(=O)N2[C@@H](c3ccccc3F)C(C(=O)O)=CC[C@H]2c2ccc3c(c2)OCO3)cc1 | 14* | nt | i | i | nt
CCOC(=O)CC1C(=O)NCCN1c1nc2ccc(C)cn2c(=O)c1/C=C1\SC(=S)N(CC(C)C)C1=O (configuration not stated) | i | i | 103* | i | i
S=C(NCCc1ccccc1)Nc1ccc(Cl)cc1 | i | i | i | i | i
Nn1c(-c2cccs2)nc2sc3c(c2c1=O)CCCC3 | i | i | i | i | i
Cc1ccc(CNc2ccc3c(c2)OCO3)cc1 | i | i | 29* | i | i
COc1ccc(C(=O)Nc2cc(OC)c(Cl)cc2Cl)cc1 | i | i | i | i | i
O=C1CCCN1CCCNc1ncnc2c1[nH]c1ccc(Cl)cc12 | i | i | 37* | i | i
CC1CCN(c2cc(C#N)c(C#N)cc2[N+](=O)[O-])CC1 | 11* | i | i | i | i
CC1=N/C(=C\c2ccc([N+](=O)[O-])cc2)C(=O)N1c1ccc(F)cc1F | 17* | i | i | i | i
CCCCSc1nc2sc3c(c2c(=O)n1-c1ccccc1)CCN(C)C3 | i | -7.3* | i | i | i
COc1ccc2nc(NC(=O)C3CCCO3)sc2c1 (configuration not stated) | i | i | i | i | i
O=C(c1ccc([N+](=O)[O-])s1)N1CCc2ccccc21 | i | i | i | i | i
CC(C)CN=Cc1c(O)c([N+](=O)[O-])cc2oc3c(c12)CCCC3 | i | i | i | -6.2* | i
Cn1cccc1C(=O)/C(C#N)=C/c1ccc(F)cc1 | i | i | 35* | i | i
SMILES | MrgX1 allo act | RGS4 act | MrgX1 ag | MrgX1 antagonist | RGS4 block
COc1ccccc1NC(=O)COC(=O)C1C2CC3OC(=O)C1C3C2 (configuration not stated) | i | i | i | i | i
O=[N+]([O-])c1ccc(S(=O)(=O)CC2CSc3nc4ccccc4n32)cc1 (configuration not stated) | i | i | i | -5* | i
CCOc1ccc(CCNC(=O)COC(=O)c2ccc(S(C)(=O)=O)cc2)cc1OCC | i | i | i | i | i
Nc1nc(Nc2ccccc2)nc(C(F)(F)F)n1 | i | i | i | i | i
COc1ccccc1/C=C(/C(=O)OCC(=O)NCc1ccccc1)c1ccccc1 | i | i | i | -5.5* | i
CCN1CCN(Cc2ccc(NC(=O)c3cc(NC(=O)C(=O)c4c[nH]c5ccccc45)cc(OC)c3)cc2C(F)(F)F)CC1 | i | i | i | i | i
CCc1nnc(NC(=O)c2cc([N+](=O)[O-])ccc2N2CCOCC2)s1 | i | i | i | -6.3* | i
COc1ccc(/C(C)=N/NC(=O)c2ccncc2)cc1 | i | i | i | i | i
COc1ccc(CN2CCN(C(=O)c3cccc4ccccc34)CC2)c(OC)c1OC | i | i | i | i | i
